The test system of assay [1] is KB. The experiment in a line: Cytotoxicity against human KB cells assessed as growth inhibition at 1 uM after 72 hrs by MTS assay. The class given is functional. The procedure, abridged:
(§1)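 KB cells plated at 650 cells/well, treated 24 h later with compounds in DMSO at 10^-5 or 10^-6 M, in triplicate. Controls got DMSO at 1% final volume; taxotere 2.5×10^-10 M served as reference. After 72 h exposure, MTS reagent added for 3 h at 37 °C and absorbance read at 490 nm. Results given as percent inhibition of proliferation relative to control OD.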
(In general: Formazan colour is commonly taken as a measure of viable cells.)

Assay [2] has as its system KB. Nature of the assay: Cytotoxicity against human KB cells assessed as growth inhibition at 10 uM after 72 hrs by MTS assay. The assay is classed as functional. The procedure, abridged:
as §1

For assay [3], the system named is KB. The experiment in a line: Cytotoxicity against human KB cells assessed as growth inhibition after 72 hrs by MTS assay. The assay is classed as functional, cell-based. The procedure, abridged: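 KB cells seeded at 650 cells/well and dosed 24 h later with DMSO solutions (1% final DMSO, also given to controls) over a range starting at 0.5 nM. After 72 h exposure, MTS added for 3 h at 37 °C and A490 read. Proliferation inhibition taken versus control OD. IC50 (50% inhibition) determined in separate duplicate for compounds giving over 80% inhibition at 10^-6 M.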

Assay [4] in a line: Inhibition of tubulin.

A word on the inhibition: it is the percentage by which the read-out fell short of the control. The IC50 is the concentration that inhibits the measured activity by half. For the molecule `COc1ccc(/C(C)=C2/CC(=O)c3cccn32)cc1O`, the inhibition at 1 µM with KB [1] came out at 91%. For the same molecule, the inhibition at 10 µM in the assay with KB [2] came out at 95%. Besides, the IC50 with KB [3] was found to be 0.07 µM.

Consider `COc1ccc(/C(C)=C2/CC(=O)c3cccn32)cc1`, for which the inhibition at 1 µM in the assay on KB [1] was 1%. In the assay with KB [2], the inhibition at 10 µM was found to be 78%.

Turning to `C/C(=C1\CC(=O)c2cccn21)c1ccc(Cl)cc1`, in the assay on KB [1], the inhibition at 1 µM worked out at 0%. For the same molecule, the inhibition at 10 µM in the assay on KB [2] stood at 0%.

For `CC(C)C1CC(=O)c2cccn21` (configuration not stated), in the assay with KB [1], the inhibition at 1 µM amounted to 0%. Also, the inhibition at 10 µM in the assay with KB [2] worked out at 0%.

Turning to `COc1ccc(-c2csc3c2-n2cccc2C3=O)cc1O`, in the assay with KB [1], the inhibition at 1 µM amounted to 86%. In addition, the inhibition at 10 µM in the assay with KB [2] was 86%. The IC50 in the assay on KB [3] turned out to be 0.0057 µM; in assay [4], 2.9 µM.

For the molecule `COc1ccc(-c2csc3c2-n2cccc2C3=O)cc1`, the inhibition at 1 µM in the assay on KB [1] was 92%. Also, the inhibition at 10 µM with KB [2] is 84%. The IC50 in the assay with KB [3] was 0.05 µM.

`CC(=O)O[C@@]12CO[C@@H]1C[C@H](O)[C@@]1(C)C(=O)[C@H](O)C3=C(C)[C@@H](OC(=O)[C@H](O)[C@@H](NC(=O)OC(C)(C)C)c4ccccc4)C[C@@](O)([C@@H](OC(=O)c4ccccc4)[C@H]21)C3(C)C` [DOCETAXEL]: the IC50 in the assay with KB [3] stood at 0.0004 µM.

The values are drawn from ChEMBL document CHEMBL1154882, “Hydrogenative desulphurization of thienopyrrolizinones: an easy and selective access to (Z)-phenethylidenepyrrolizinones with in vitro cytotoxic activity” (Eur J Med Chem, 2010).
